Measurements from PMC12217622 (Nature Communications, 2025).

Legend:
MtLYR8 = experiment: Radiolabelled LCO binding to membrane fractions, MtLYR8; set-up: species or system Medicago truncatula; details: 2 µM competitor
Method in brief: (§1)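 N. benthamiana leaves (~20 g) were homogenised at 4 °C in Tris pH 8.5, sucrose, EDTA, DTT, PVPP and protease inhibitors, then spun at 3000 x g and 45,000 x g. The pellet was resuspended in 25 mM Na cacodylate pH 6, 1 mM MgCl2, 1 mM CaCl2, 250 mM sucrose. 35S-LCO (enzymatic NodH sulfation) was bound for 1 h on ice, then filtered through glass fibre, washed and counted by scintillation. Three technical replicates.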

TaLYR2A = experiment: Radiolabelled LCO binding to membrane fractions, TaLYR2A; set-up: species or system Triticum aestivum; details: 2 µM competitor
Method in brief: as §1

TaLYR2B = experiment: Radiolabelled LCO binding to membrane fractions, TaLYR2B; set-up: species or system Triticum aestivum; details: 2 µM competitor
Method in brief: as §1

TaLYR2D = experiment: Radiolabelled LCO binding to membrane fractions, TaLYR2D; set-up: species or system Triticum aestivum; details: 2 µM competitor
Method in brief: as §1

[1] = tested on: R. irregularis DAOM 197198; experiment: Stimulation of AMF root-length colonization by LCO and CO4 treatments in wheat; format: in vivo, Triticum aestivum; details: 10^−7 M treatment
Method in brief: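 Fielder wheat carried a pZmUBI:BdLYR2-cmyc cassette or empty vector, two lines each. Surface-sterilised seeds were germinated 1 week at 4 °C and 3 days at 25 °C, then planted in attapulgite with 500 R. irregularis DAOM 197198 spores. Plants got 0.5x Long Ashton (7.5 µM NaH2PO4) with 10^-7 M LCO or CO4 or 0.05% acetonitrile at start, 2 and 4 weeks. Roots were stained at 5–6 wpi; colonization was normalised to untreated controls; Kruskal-Wallis test.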

Row | competition of LCO binding (MtLYR8) | competition of LCO binding (TaLYR2A) | competition of LCO binding (TaLYR2B) | competition of LCO binding (TaLYR2D) | SMILES | effect on AMF colonization ([1]; control wheat plants (empty vector)) | effect on AMF colonization ([1]; transgenic wheat plants pUbi:BdLYR2)
1 | complete competition | complete competition | complete competition | complete competition | CC(=O)N[C@H]1[C@H](O[C@H]2[C@H](O)[C@@H](NC(C)=O)C(O)O[C@@H]2CO)O[C@H](CO)[C@@H](O[C@@H]2O[C@H](CO)[C@@H](O[C@@H]3O[C@H](CO)[C@@H](O)[C@H](O)[C@H]3NC(C)=O)[C@H](O)[C@H]2NC(C)=O)[C@@H]1O (stereo partly shown) [CO4] | increased AMF colonization | no further increase
2 | complete competition | complete competition | complete competition | complete competition | CC(=O)N[C@H]1[C@H](O[C@H]2[C@H](O)[C@@H](NC(C)=O)[C@H](O[C@H]3[C@H](O)[C@@H](NC(C)=O)[C@H](O[C@H]4[C@H](O)[C@@H](NC(C)=O)C(O)O[C@@H]4CO)O[C@@H]3CO)O[C@@H]2CO)O[C@H](CO)[C@@H](O[C@@H]2O[C@H](CO)[C@@H](O[C@@H]3O[C@H](CO)[C@@H](O[C@@H]4O[C@H](CO)[C@@H](O[C@@H]5O[C@H](CO)[C@@H](O)[C@H](O)[C@H]5NC(C)=O)[C@H](O)[C@H]4NC(C)=O)[C@H](O)[C@H]3NC(C)=O)[C@H](O)[C@H]2NC(C)=O)[C@@H]1O (stereo partly shown) [CO8] |  | 
